Experimental data: ChEMBL document CHEMBL1123479, “Substituted 1,3,4-thiadiazoles with anticonvulsant activity. 2. Aminoalkyl derivatives” (J Med Chem, 1986)

Columns and labels:
Mus musculus [1] = species: Mus musculus; assay: Compound was evaluated for anticonvulsant activity in mice against metrazole seizures; assay type: functional
Outline: (§1)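 Mouse screen with oral dosing; the ED50 is given in mg/kg, po. Signs of sedation, ataxia, loss of righting reflex and death were noted after oral dosing before anticonvulsant testing.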

Mus musculus [2] = species: Mus musculus; assay: Compound was evaluated for anticonvulsant activity in mice against electroshock seizures; assay type: functional; outline: as §1
Mus musculus [3] = assay: Compound was evaluated for inhibition of hind limb tonus (anticonvulsant activity) in mouse maximal metrazole seizures (MMS) after peroral administration; assay type: functional; details: Hindlimb, po
Mus musculus [4] = species: Mus musculus; assay: Compound was evaluated for inhibition of hind limb tonus (anticonvulsant activity) in mouse; assay type: functional, Hindlimb
Outline: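 Maximal electroshock in mice, ip dosing. The ED50 (mg/kg) is for blocking hind limb tonic extension at each compound's time of peak effect, which was determined in min. 95% confidence limits are reported.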

[5] = Compound was tested for rotarod test in mice and TD50 value at which 50% of trained animals fall off rotarod was reported; assay type: organism-based; details: mouse, in vivo
Outline: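 Mice trained on the rotorod, then dosed po (tested at 1 h) or ip (tested at time of peak anticonvulsant effect). Neurotoxicity scored as falling off the rod.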

Mus musculus [6] = species: Mus musculus; assay: Compound was evaluated for inhibition of hind limb tonus (anticonvulsant activity ) in mouse; assay type: functional, Hindlimb
Outline: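 Maximal electroshock in mice, scoring abolition of hind-limb tonic extension. Compound given ip and tested at its time of peak effect. ED50 in mg/kg reported with 95% confidence limits.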

SMILES | ED50 (Mus musculus [1]) | ED50 (Mus musculus [2]) | other results
NCCc1nnc(-c2ccccc2-c2ccccc2)s1 | 68 mg/kg | 50 mg/kg | –
CC(C)NCc1nnc(-c2ccccc2-c2ccccc2)s1 | 35 mg/kg | 23 mg/kg | –
CNCc1nnc(-c2ccccc2)s1 | > 200 mg/kg | > 200 mg/kg | –
NCCCc1nnc(-c2ccccc2-c2ccccc2)s1 | > 200 mg/kg | > 200 mg/kg | –
CC(N)c1nnc(-c2ccccc2-c2ccccc2)s1 (centres undefined) | 32 mg/kg | 21 mg/kg | –
NCc1nnc(-c2ccccc2-c2ccccc2)s1 | – | – | ED50 (Mus musculus [3]): 20 mg/kg; Peak effect time (Mus musculus [4]): 10 min
CCCCCCOc1ccccc1-c1nnc(CNC)s1 | – | 44 mg/kg | –
Cc1ccccc1NCc1nnc(-c2ccccc2-c2ccccc2)s1 | > 200 mg/kg | > 200 mg/kg | –
NCc1nnc(Cc2ccccc2)s1 | 200 mg/kg | 110 mg/kg | –
CN(C)Cc1nnc(-c2ccccc2-c2ccccc2)s1 | 35 mg/kg | 32 mg/kg | –
c1ccc(CNCc2nnc(-c3ccccc3-c3ccccc3)s2)cc1 | 29 mg/kg | 37 mg/kg | –
CNCc1nnc(-c2ccccc2-c2ccccc2)s1 | 20 mg/kg | 25 mg/kg | –
NCc1nnc(Cc2ccccc2-c2ccccc2)s1 | – | 30 mg/kg | –
CCCCCCOc1ccccc1-c1nnc(CN)s1 | – | 34 mg/kg | –
NC(=O)N1c2ccccc2C=Cc2ccccc21 [CARBAMAZEPINE] | – | – | Peak effect time (Mus musculus [4]): 20 min
CCC1(c2ccccc2)C(=O)NC(=O)NC1=O [PHENOBARBITAL] | – | – | TD50 [5]: 86 mg/kg; Peak effect time (Mus musculus [6]): 30 min
O=C1NC(=O)C(c2ccccc2)(c2ccccc2)N1 [PHENYTOIN] | – | – | Peak effect time (Mus musculus [6]): 60 min
